Assay [1] is described as follows: Cytotoxicity against human NCI60 cells assessed as concentration required for total growth inhibition. It counts as functional. The gist of the method: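 NCI 60 human tumor cell line screen. TGI is the concentration causing total growth inhibition, given as the mean across the 60-cell-line panel.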
For assay [2], the system named is DNA. Nature of the assay: Binding affinity to calf thymus DNA at 5 uM after 18 hrs by UV-visible spectrophotometric analysis. The assay is classed as nucleic-acid assay. To be noted: Bos taurus. The gist of the method:
(§1)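 Calf thymus DNA at 50 μM bp with ligand fixed at 5 μM. Buffer was 10 mM sodium phosphate, 1 mM EDTA, pH 7.00, with ≤0.3% DMSO. Incubated at 37 °C, then melted at 1 °C/min from 50–99 °C while monitoring absorbance at 260 nm. Buffer baseline subtracted and DMSO-corrected. ΔTm = Tm(DNA+ligand) − Tm(DNA), run in triplicate.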

Assay [3] relates to DNA. Put plainly: Binding affinity to calf thymus DNA at 5 uM after 4 hrs by UV-visible spectrophotometric analysis. It counts as nucleic-acid assay. The conditions noted are these: Bos taurus. The method, boiled down:
as §1

Assay [4] can be described thus: Cytotoxicity against human NCI60 cells. To be noted: for CC50: read-out: LC50 (the source's name). It counts as functional. The gist of the method: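 Screened in the NCI 60 human tumour cell-line panel. Values are GI50 (50% growth inhibition), TGI (total growth inhibition) and LC50 (50% lethality) concentrations, each reported as the mean across the 60-cell-line panel.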

The species named for assay [5] is Homo sapiens. Nature of the assay: Binding affinity to 170 bp human DNA topoisomerase 2-alpha promoter ICB1 site at 1 uM after 17 hrs by DNase 1 footprinting assay. The gist of the method:
(§2)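 170 bp Topo IIα promoter fragment (ICB1 and ICB2) PCR-amplified from human genomic DNA, IR700 end-labeled, used at 4 nM final. Incubated in the dark for 17 h at room temperature. DNase I digestion for 8 min, stopped with EDTA. Denaturing sequencing gel with IR dye detection and G+A markers.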

Assay [6] deals with NIH/3T3. Nature of the assay: Binding affinity to topo 2-alpha ICB1 (5'-CAGGGATTGGCTGGT-3') in mouse NIH/3T3 cells nuclear extract assessed as inhibition of NF-Y transcription factor binding at 5 uM preincubated for 1.5 hrs and by electrophoretic mobility shift assay. It counts as cell-free. The method, boiled down: (§3)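 Nuclear extract from NIH3T3 cells grown in DMEM with 10% newborn calf serum. 5 μg extract held at 4 °C for 30 min in K-Hepes pH 7.9 buffer with poly(dI-dC). About 0.1 ng of 32P end-labeled double-stranded ICB1 or ICB2 oligonucleotide then added for 2 h at room temperature. Run on 4% native polyacrylamide gel at 4 °C with autoradiography. Cold and mutated oligonucleotides served as controls.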
(A gel shift assay detects complexes by their altered migration in electrophoresis.)

The next assay deals with NIH3T3. Nature of the assay: Binding affinity to topo 2-alpha ICB2 (5'-CTACGATTGGTTCTT-3') in mouse NIH/3T3 cells nuclear extract assessed as inhibition of NF-Y transcription factor binding at 5 uM preincubated for 1.5 hrs by electrophoretic mobility shift assay. It counts as cell-free. The method, boiled down:
as §3

The species entered for assay [7] is Homo sapiens. Nature of the assay: Binding affinity to 170 bp human DNA topoisomerase 2-alpha promoter ICB2 site at 1 uM after 17 hrs by DNase 1 footprinting assay. The gist of the method: as §2
Assay [8] concerns NIH/3T3. Put plainly: Binding affinity to Topo 2-alpha ICB1 (5'-CAGGGATTGGCTGGT-3') in mouse NIH/3T3 cells nuclear extract assessed as inhibition of NF-Y transcription factor binding at 50 uM preincubated for 1.5 hrs by electrophoretic mobility shift assay. It counts as cell-free. The method, boiled down:
as §3

The species entered for assay [9] is Homo sapiens. Nature of the assay: Binding affinity to 170 bp human DNA topoisomerase 2-alpha promoter ICB1 site at 5 uM after 17 hrs by DNase 1 footprinting assay. The method, boiled down:
as §2

The source made the active and inactive calls. No cut-off for these calls is given here.

Broadly, the TGI is the concentration giving total growth inhibition. In general, ΔTm refers to the change in melting temperature against a reference sample. As usually defined, the GI50 is the concentration at which growth is held to half of that of the control.

Turning to `COC(=O)c1cc(NC(=O)c2nc(NC(=O)c3nc(NC(=O)CCCOc4cc5c(cc4OC)C(=O)N4CCC[C@H]4C=N5)cn3C)cn2C)cn1C`, the concentration for total growth inhibition (TGI) in [1] stood at 0.037 µM. Also, the ΔTm with DNA [2] worked out at 15.4 °C; in the assay with DNA [3] it was 15 °C. In [4], the GI50 was 0.0038 µM. Besides, the CC50 in [4] was 6.8 µM.
With `CCOC(=O)c1csc(NC(=O)c2cc(NC(=O)c3csc(NC(=O)CCCOc4cc5c(cc4OC)C(=O)N4CCC[C@H]4C=N5)n3)cn2C)n1`, the ΔTm in the assay with DNA [2] was 7.8 °C; in the assay on DNA [3] it was 7.1 °C.
The corresponding values for `CCOC(=O)c1csc(NC(=O)c2csc(NC(=O)c3cc(NC(=O)CCCOc4cc5c(cc4OC)C(=O)N4CCC[C@H]4C=N5)cn3C)n2)n1` are 8.4 °C and 8.1 °C.
On to `CCOC(=O)c1nc(NC(=O)c2cc(NC(=O)c3cc(NC(=O)CCCOc4cc5c(cc4OC)C(=O)N4CCC[C@H]4C=N5)cn3C)cn2C)cn1C`, for which the TGI in assay [1] was determined as 0.037 µM. The ΔTm in the assay with DNA [2] worked out at 18.7 °C. The ΔTm in the assay with DNA [3] came out at 17.6 °C. Moreover, in assay [4], the GI50 is 0.0038 µM and the CC50 was 6.8 µM.
Take `CCOC(=O)c1nc(NC(=O)c2cc(NC(=O)c3nc(NC(=O)CCCOc4cc5c(cc4OC)C(=O)N4CCC[C@H]4C=N5)cn3C)cn2C)cn1C`: in assay [1], the TGI came to 0.141 µM. Further, the figures for the ΔTm in the assay with DNA [2] and in the assay with DNA [3] were 16.2 °C and 15.7 °C, respectively. In [4], the GI50 was found to be 0.0042 µM. In addition, the CC50 in [4] was 12.3 µM.
Turning to `COC(=O)c1cc(NC(=O)c2csc(NC(=O)c3cc(NC(=O)CCCOc4cc5c(cc4OC)C(=O)N4CCC[C@H]4C=N5)cn3C)n2)cn1C`, in assay [1], the concentration for total growth inhibition (TGI) was found to be 0.05 µM. For the same compound, the ΔTm in the assay on DNA [2] stood at 20.7 °C; with DNA [3] it was 19.9 °C. Growth in assay [4] was halved (GI50) at 0.0028 µM. Besides, the CC50 in [4] came out at 9.1 µM.
On to `CCOC(=O)c1nc(NC(=O)c2nc(NC(=O)c3cc(NC(=O)CCCOc4cc5c(cc4OC)C(=O)N4CCC[C@H]4C=N5)cn3C)cn2C)cn1C`, for which the TGI in assay [1] was 0.027 µM. For the same compound, the ΔTm in the assay with DNA [2] turned out to be 15.2 °C. The ΔTm with DNA [3] came to 14.8 °C. In assay [4], the GI50 came out at 0.0135 µM and the CC50 came to 9.5 µM.
Regarding `COC(=O)c1cc(NC(=O)c2cc(NC(=O)c3cc(NC(=O)CCCOc4cc5c(cc4OC)C(=O)N4CCC[C@H]4C=N5)cn3C)cn2C)cn1C`, in assay [1], the TGI was 0.032 µM. The ΔTm with DNA [2] was determined as 20.2 °C. In addition, in the assay with DNA [3], the ΔTm amounted to 18.7 °C. For the same compound, in assay [4], it took 0.015 µM to inhibit growth by half (GI50) and the CC50 turned out to be 1.1 µM.
With `COC(=O)c1cc(NC(=O)c2cc(NC(=O)c3csc(NC(=O)CCCOc4cc5c(cc4OC)C(=O)N4CCC[C@H]4C=N5)n3)cn2C)cn1C`, in assay [1], the TGI was 0.03 µM. Also, the shift in melting temperature (ΔTm) in the assay with DNA [2] is 18.2 °C; with DNA [3] it was 17.4 °C. For the same compound, the GI50 in assay [4] was found to be 0.0014 µM. Moreover, in assay [4], the CC50 was 4.4 µM.
Regarding `CCOC(=O)c1nc(NC(=O)c2nc(NC(=O)c3nc(NC(=O)CCCOc4cc5c(cc4OC)C(=O)N4CCC[C@H]4C=N5)cn3C)cn2C)cn1C`, the TGI in assay [1] turned out to be 1.29 µM. For the same compound, the shift in melting temperature (ΔTm) in the assay with DNA [2] amounted to 12 °C; in the assay on DNA [3], 11.7 °C. The same compound registered a GI50 in assay [4] of 0.0871 µM. For the same compound, the CC50 in [4] stood at 15.4 µM.
As to `COC(=O)c1cc(NC(=O)c2cc(NC(=O)CCCOc3cc4c(cc3OC)C(=O)N3CCC[C@H]3C=N4)cn2C)cn1C`, the outcome in the assay listed under Homo sapiens [5] and in the assay listed under Homo sapiens [7] was Active. Also, the inhibition result with NIH/3T3 [6] and in the assay with NIH3T3 was “Active” each time.
Consider `CCOC(=O)c1csc(NC(=O)c2csc(NC(=O)c3csc(NC(=O)CCCOc4cc5c(cc4OC)C(=O)N4CCC[C@H]4C=N5)n3)n2)n1`, for which the TGI in assay [1] is 2.04 µM. In addition, the ΔTm with DNA [2] is 10.9 °C. Besides, the ΔTm with DNA [3] was determined as 10.7 °C. For the same compound, in [4], the GI50 amounted to 0.282 µM and the CC50 worked out at 15.8 µM.
Take `COC(=O)c1cc(NC(=O)c2cc(NC(=O)c3nc(NC(=O)CCCOc4cc5c(cc4OC)C(=O)N4CCC[C@H]4C=N5)cn3C)cn2C)cn1C`: the TGI in [1] was 0.024 µM. In addition, the inhibition result in the assay with NIH/3T3 [8] and in the assay on NIH3T3 was “Active” in each case. Further, the result in the assay filed under Homo sapiens [9] and in the assay listed under Homo sapiens [7] was Active. Also, the ΔTm in the assay on DNA [2] turned out to be 21.1 °C; in the assay on DNA [3] it was 19.8 °C. Moreover, the GI50 in [4] stood at 0.0013 µM. In addition, the CC50 in [4] is 2.3 µM.
In the case of `CCOC(=O)c1csc(NC(=O)c2cc(NC(=O)c3cc(NC(=O)CCCOc4cc5c(cc4OC)C(=O)N4CCC[C@H]4C=N5)cn3C)cn2C)n1`, the TGI in assay [1] was determined as 0.028 µM. Moreover, the shift in melting temperature (ΔTm) in the assay on DNA [2] was found to be 18.6 °C. In addition, the ΔTm in the assay with DNA [3] was 17.7 °C. In [4], the GI50 amounted to 0.0029 µM and the CC50 amounted to 8.9 µM.
The corresponding values for `COC(=O)c1cc(NC(=O)c2nc(NC(=O)c3cc(NC(=O)CCCOc4cc5c(cc4OC)C(=O)N4CCC[C@H]4C=N5)cn3C)cn2C)cn1C` are 0.02 µM, 16.9 °C, 16 °C, 0.003 µM and 6.6 µM.

The values are drawn from ChEMBL document CHEMBL2417466, “An extended pyrrolobenzodiazepine-polyamide conjugate with selectivity for a DNA sequence containing the ICB2 transcription factor binding site” (2013).
